inhibition, Activity and IC50 data for two molecules are collected here from ChEMBL document CHEMBL3797094, “Turmeric Sesquiterpenoids: Expeditious Resolution, Comparative Bioactivity, and a New Bicyclic Turmeronoid” (J Nat Prod, 2016).

Activity calls are given as the source filed them. The rule behind the calls is not given here.

One may read the IC50 as the point on the concentration scale where inhibition reaches its midpoint. Lower therefore signals inhibition by little substance.

Data set [1] concerns the target Hypoxia-inducible factor 1-alpha (Homo sapiens) (UniProt Q16665). Put plainly: Inhibition of DFX induced HIF-1 alpha (unknown origin) activation in NIH/3T3-EPO-Luc cells at 1 to 50 uM after 6 hrs by luciferase reporter gene assay. It counts as cell-based. The method in brief: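 NIH-3T3-EPO-Luc cells (15 × 10⁴ cells/mL, DMEM with 10% FBS, 37 °C) were preincubated with the compounds at rising concentrations, then given DFX (150 μM) for 6 h. Luciferase was measured in the cleared Tris-phosphate/Triton lysate and expressed as fold induction over basal.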

Data set [2] has as its target Signal transducer and activator of transcription 3 (Homo sapiens) (UniProt P40763). Put plainly: Inhibition of IFN gamma-induced STAT3 (unknown origin) activation in HeLa-STAT3-Luc cells at 1 to 50 uM after 6 hrs by luciferase reporter gene assay. It counts as cell-based. The essentials:
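HeLa-STAT3-Luc reporter cells (15 × 10⁴ cells/mL, DMEM with 10% FBS, 37 °C, 5% CO2) were preincubated with the compounds at rising concentrations, then stimulated with IFNγ for 6 h. Lysate luciferase is expressed as percent inhibition, with IFNγ-induced activity set as 100%.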

The target of data set [3] is T1, Nuclear factor erythroid 2-related factor 2 (Homo sapiens) (UniProt Q16236).
T1 sequence (whole entry): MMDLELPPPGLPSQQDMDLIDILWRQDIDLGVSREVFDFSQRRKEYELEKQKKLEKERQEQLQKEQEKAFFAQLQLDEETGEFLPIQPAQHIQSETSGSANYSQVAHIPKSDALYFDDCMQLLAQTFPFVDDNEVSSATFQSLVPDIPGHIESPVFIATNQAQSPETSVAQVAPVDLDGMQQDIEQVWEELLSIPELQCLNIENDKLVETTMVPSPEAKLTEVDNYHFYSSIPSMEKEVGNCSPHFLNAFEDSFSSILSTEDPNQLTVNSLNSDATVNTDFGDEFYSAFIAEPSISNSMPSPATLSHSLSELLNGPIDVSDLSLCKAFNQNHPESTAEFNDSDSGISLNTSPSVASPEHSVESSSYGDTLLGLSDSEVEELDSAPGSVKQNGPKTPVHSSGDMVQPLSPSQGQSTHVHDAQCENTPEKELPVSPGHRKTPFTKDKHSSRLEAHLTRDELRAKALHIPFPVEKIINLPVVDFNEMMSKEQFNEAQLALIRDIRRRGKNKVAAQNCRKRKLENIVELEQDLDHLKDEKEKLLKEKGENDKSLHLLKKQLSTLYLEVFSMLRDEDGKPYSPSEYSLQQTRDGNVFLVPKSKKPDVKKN
Description: Activation of Nrf2 (unknown origin) in HaCaT-ARE-Luc cells at 1 to 50 uM after 6 hrs by luciferase reporter gene assay. The data set is classed as cell-based. The method in brief: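 HaCaT-ARE-Luc cells (15 × 10⁴ cells/mL, DMEM with 10% FBS, 37 °C, 5% CO2) were exposed to the compounds alone at rising concentrations for 6 h. Cells were PBS-washed and lysed in Tris-phosphate pH 7.8 with Triton X-100. Luciferase activity in the cleared lysate is given as fold induction over basal.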
On the technique in general: In a reporter assay the amount or activity of a reporter protein is the signal.

Data set [4] is filed under the species Homo sapiens. Put plainly: Activation of NF-kappaB (unknown origin) in NIH/3T3-KBF-Luc cells at 1 to 50 uM coincubated with TNF-alpha after 6 hrs by luciferase reporter gene assay. The data set is classed as cell-based. The essentials: (§1)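 NIH-3T3-KBF-Luc fibroblasts (15 × 10⁴ cells/mL) were kept at 37 °C and 5% CO2 in DMEM with 10% heat-inactivated FBS. Cells were preincubated with the compounds at rising concentrations, then stimulated with TNFα for 6 h. They were PBS-washed and lysed for 15 min at rt in Tris-phosphate pH 7.8 with 1% Triton X-100. Luciferase was read in the supernatant, with TNFα alone set as 100%.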

A short description of data set [5]: Cytotoxicity against mouse NIH/3T3-EPO-Luc cells assessed as cell viability at 1 to 50 uM after 12 hrs by YOYO-1 staining based fluorescence assay. The note with it: nih3t3, 12 h.
Data set [6] is described as follows: Cytotoxicity against mouse NIH/3T3-KBF-Luc cells assessed as cell viability at 1 to 50 uM after 12 hrs by YOYO-1 staining based fluorescence assay. The note with it: nih3t3, 12 h.
The test system of data set [7] is HeLa. Put plainly: Cytotoxicity against human HeLa-STAT3-Luc cells assessed as cell viability at 1 to 50 uM after 12 hrs by YOYO-1 staining based fluorescence assay.
The species named for data set [8] is Homo sapiens. Description: Inhibition of TNF alpha-induced NF-kappaB (unknown origin) activation in NIH/3T3-KBF-Luc cells assessed as suppression of IKappaB alpha phosphorylation at 1 to 50 uM preincubated for 15 mins followed by TNF alpha stimulation for 30 mins by western blot analysis. It counts as cell-based. The essentials: (§2)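 NIH-3T3-KBF-Luc cells were treated with the compounds for 15 min, then stimulated with TNFα (30 ng/mL) for 30 min. Lysis used Hepes pH 8.0 buffer with 0.5% NP-40 and protease/phosphatase inhibitors (15 min, 4 °C), then 10000g for 10 min. After Bradford assay, 20 μg protein was run on 10% SDS-PAGE and blotted to nitrocellulose. Blocking was 5% milk overnight; phospho-protein detection was by ECL.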
For orientation: Immunoblotting shows a protein as a band on a membrane.

Data set [9] concerns HaCaT. Put plainly: Cytotoxicity against human HaCaT-ARE-Luc cells assessed as cell viability at 1 to 50 uM after 12 hrs by YOYO-1 staining based fluorescence assay.
For data set [10], the species on record is Homo sapiens. Put plainly: Inhibition of TNF alpha-induced NF-kappaB (unknown origin) activation in NIH/3T3-KBF-Luc cells assessed as suppression of p65 phosphorylation at 1 to 50 uM preincubated for 15 mins followed by TNF alpha stimulation for 30 mins by western blot analysis. The data set is classed as cell-based. The method in brief: as §2
The nature of data set [11]: Inhibition of TNF alpha-induced NF-kappaB (unknown origin) activation in NIH/3T3-KBF-Luc cells after 6 hrs by luciferase reporter gene assay. The settings on record: Homo sapiens. The data set is classed as cell-based. The method in brief:
as §1

Chain of Hypoxia-inducible factor 1-alpha (Homo sapiens) (Q16665 whole entry, looked up): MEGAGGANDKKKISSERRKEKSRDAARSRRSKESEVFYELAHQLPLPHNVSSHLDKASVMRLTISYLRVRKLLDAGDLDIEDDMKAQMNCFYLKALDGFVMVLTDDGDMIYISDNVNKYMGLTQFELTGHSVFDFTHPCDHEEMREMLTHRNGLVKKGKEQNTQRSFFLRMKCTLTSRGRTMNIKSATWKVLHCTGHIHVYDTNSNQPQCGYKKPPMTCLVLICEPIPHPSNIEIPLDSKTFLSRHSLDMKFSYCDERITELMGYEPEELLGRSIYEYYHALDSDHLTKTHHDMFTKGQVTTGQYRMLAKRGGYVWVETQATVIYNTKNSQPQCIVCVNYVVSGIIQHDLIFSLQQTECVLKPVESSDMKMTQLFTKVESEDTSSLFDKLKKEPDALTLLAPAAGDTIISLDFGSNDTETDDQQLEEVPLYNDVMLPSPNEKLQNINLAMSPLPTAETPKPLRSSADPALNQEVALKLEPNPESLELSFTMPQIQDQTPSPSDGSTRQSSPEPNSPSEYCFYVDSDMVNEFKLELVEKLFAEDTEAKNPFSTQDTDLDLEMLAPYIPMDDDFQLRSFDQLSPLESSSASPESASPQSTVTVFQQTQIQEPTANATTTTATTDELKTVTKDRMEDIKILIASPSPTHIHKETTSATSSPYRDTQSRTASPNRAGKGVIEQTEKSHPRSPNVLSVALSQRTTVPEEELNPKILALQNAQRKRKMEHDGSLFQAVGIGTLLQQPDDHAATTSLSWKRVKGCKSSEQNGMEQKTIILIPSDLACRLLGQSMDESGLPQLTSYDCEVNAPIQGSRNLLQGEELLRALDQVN
Chain of Signal transducer and activator of transcription 3 (Homo sapiens) (P40763 whole entry): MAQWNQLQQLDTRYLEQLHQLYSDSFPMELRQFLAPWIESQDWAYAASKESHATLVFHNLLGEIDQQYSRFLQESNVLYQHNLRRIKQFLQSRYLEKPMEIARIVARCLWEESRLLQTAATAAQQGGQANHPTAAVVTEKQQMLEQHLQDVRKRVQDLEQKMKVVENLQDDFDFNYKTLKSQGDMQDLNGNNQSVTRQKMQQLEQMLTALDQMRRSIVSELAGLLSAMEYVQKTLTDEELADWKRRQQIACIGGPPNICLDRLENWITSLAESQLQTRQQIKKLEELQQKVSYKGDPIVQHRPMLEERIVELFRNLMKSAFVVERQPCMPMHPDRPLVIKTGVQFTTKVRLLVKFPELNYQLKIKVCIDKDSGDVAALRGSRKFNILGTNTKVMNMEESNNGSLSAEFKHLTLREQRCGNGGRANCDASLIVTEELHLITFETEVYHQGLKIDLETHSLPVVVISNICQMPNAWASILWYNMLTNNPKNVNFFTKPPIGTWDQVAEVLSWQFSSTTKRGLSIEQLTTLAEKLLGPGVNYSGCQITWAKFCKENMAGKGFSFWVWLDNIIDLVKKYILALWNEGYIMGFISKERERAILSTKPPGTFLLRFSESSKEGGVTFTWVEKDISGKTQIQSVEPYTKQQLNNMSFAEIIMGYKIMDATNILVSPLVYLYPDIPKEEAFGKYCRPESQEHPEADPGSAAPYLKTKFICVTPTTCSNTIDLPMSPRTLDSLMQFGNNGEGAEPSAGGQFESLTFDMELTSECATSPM

Turning to `C=C1C=C[C@H]([C@@H](C)CC(=O)C=C(C)C)CC1`, in data set [1], the inhibition entry was “inactive”. In addition, the result in data set [2] was inactive. The outcome in [3] and in data set [4] was Active.

In the case of `CC(C)=CC(=O)C[C@H](C)c1ccc(C)cc1`, the Activity entry in data set [5], in data set [6], in [7] and in [9] was “Non-toxic” each time. Also, the inhibition result in data set [1] was “inactive”. Moreover, in data set [3], the result was inactive. Also, the inhibition result in [8] and in data set [10] was “Active” each time. In addition, it took 22.7 µM to reach half-maximal inhibition in data set [11] (IC50).
